NPY-Y1 antag: antagonists of human neuropeptide Y receptor Y1; P25929; HEK293-CNG Y1 cells, membrane potential fluorescence; NPY at EC95, then isoproterenol; inhibition, % at 3.6 µM; 1% of 200,000 active; AID 1040;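 active means inhibition above the campaign mean inhibition of all tested compounds plus 3 SD, cut at about 20% in these data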;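 further: 0% = DMSO wells given NPY plus isoproterenol and 100% = isoproterenol alone without NPY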
Target sequence (P25929 whole entry, looked up): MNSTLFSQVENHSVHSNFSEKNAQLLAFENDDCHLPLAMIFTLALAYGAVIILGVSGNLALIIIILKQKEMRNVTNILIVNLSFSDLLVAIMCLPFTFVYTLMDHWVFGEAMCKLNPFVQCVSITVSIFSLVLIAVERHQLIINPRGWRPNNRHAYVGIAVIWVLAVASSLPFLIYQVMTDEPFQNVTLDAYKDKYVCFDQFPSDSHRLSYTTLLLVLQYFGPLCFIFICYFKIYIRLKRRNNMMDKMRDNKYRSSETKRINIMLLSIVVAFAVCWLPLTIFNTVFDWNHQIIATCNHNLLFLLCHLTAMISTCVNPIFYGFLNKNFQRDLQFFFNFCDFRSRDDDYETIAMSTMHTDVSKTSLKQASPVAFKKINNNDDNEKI
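Material: HEK293 Y1/CNG channel cell line | Also added: NPY (25 nM), isoproterenol (1 µM), Ro 20-1724 (25 µM) | Compound: One concentration, 3.6 µM, in 0.4% DMSO | Schedule: 3 h dye uptake, 1 h room-temperature compound, 45 min post-isoproterenol | Signal: Membrane-potential fluorescent dye readout | Read-out: % inhibition of NPY effect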
NPY-Y2 antag: NPY-Y2 (human) receptor antagonism | P49146 | NPY-Y2 expressing cells, antagonist mode | inhibition, % at 2.7 µM | 0.99% of 140,000 active | AID 793; in the data active means inhibition above about 17%;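 further: 0% = vehicle with agonist challenge and 100% = reference antagonist with challenge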
Hsp70 act: Hsp70 transcriptional activation, primary screen; HeLa Hsp70 promoter luciferase reporter, luminescence; scaled: vehicle 0, proteasome-inhibitor control 100%; activation, % at 10 µM; 0.04% of 200,000 active;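 active means activation above the mean across all tested compounds plus 3 SD, cutoff set per campaign, cut at about 5.5% in these data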;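 further: 100% = MG132 at 30 µM as the positive control and 0% = DMSO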
NPY2 pot ag: potentiators or agonists of human neuropeptide Y receptor Y2; cells expressing NPY-Y2, potentiator/agonist read-out; P49146; 0.45% of 220,000 active; activation, % at 3.6 µM; in the data active means activation above about 27%;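 further: cells stimulated with NPY near EC25 plus isoproterenol at EC100; 0% = vehicle plus submaximal agonist and 100% = vehicle plus saturating agonist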
NPY-Y1 PAM-ag: potentiates or activates human NPY-Y1 receptor; activation, % at 3.6 µM; NPY-Y1 expressing cells, potentiator/agonist activation; P25929; 0.37% of 220,000 active; in the data active means activation above about 33%, passing the limit was not always enough;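 further: cells stimulated with NPY at EC10 then isoproterenol at EC100; 0% = low agonist plus stimulus and 100% = saturating agonist plus stimulus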
Wee1 degr inh: inhibitors of human Wee1 degradation; HeLa Luc-Wee1K328M stability, luciferase luminescence; 100% = proteasome inhibitor MG132 effect; AID 1321; P30291; reporter increase, % at 5 µM; 1.2% of 220,000 active;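 active means activation above the mean of all tested compounds plus 3 SD, set per screening run, cut at about 8.8% in these data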;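 further: cells exposed to compound for 20 h before luminescence read; 0% = DMSO alone and 100% = MG132 at 30 µM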
Wee1 degr conf: confirmation of human Wee1 degradation inhibitors; shares compounds with Wee1 degr inh; activation, % at 5 µM; HeLa Luc-Wee1K328M degradation, luminescence; vehicle 0%, proteasome-blocked wells 100%; 4% of 1,100 active; in the data active means activation above about 8.9%
Numbers without * were called inactive; . = no result shown. Rows were chosen to be rich in hits. Some 3% of all compounds tested hit in one or more screens of this group.

SMILES	NPY-Y1 antag	NPY-Y2 antag	Hsp70 act	NPY2 pot ag	NPY-Y1 PAM-ag	Wee1 degr inh	Wee1 degr conf
C(=N\Nc1nc2ccccc2s1)/c1ccco1	3.2	0.6	0.0	-4.1	15.3	11.9*	2.7
Cc1ccc(NC(=S)N/N=C/c2cccn2Cc2ccccc2F)cc1	.	.	.	10.7	-1.2	19.2*	1.4
O=C(NNC(=S)Nc1cccc(C(F)(F)F)c1)c1ccccc1Cl	-1.3	7.7	-0.2	-7.2	-18.2	11.6*	5.2
CCOc1ccc(NC(=S)Nc2cc(OC)c(Cl)cc2OC)cc1	-2.2	3.6	-0.2	-9.0	-8.1	1.0	.
CCc1cccc(CC)c1N(COC)C(=O)Cn1ccccc1=N	-0.6	2.1	-0.2	-1.4	8.0	12.6*	-1.9
COc1ccc(-c2cc(N3C(=O)Nc4ccccc4N3O)n[nH]2)c(OC)c1	-0.3	.	-0.3	8.0	2.9	-3.3	.
Cc1nn2cc(-c3ccc(Cl)cc3)nc2s1	-9.2	-1.4	0.1	9.8	8.1	13.8*	0.1
Cc1nn(Cc2ccccc2)c(C)c1NC(=O)CSc1n[nH]c(C)c1[N+](=O)[O-]	-3.7	0.3	-0.2	14.7	-10.9	-0.8	.
Cn1c(NC(=O)Cc2cccc3ccccc23)cc(=O)n(C)c1=O	7.8	.	-0.1	12.9	8.7	13.1*	-2.0
CSc1nc2nc(-c3ccccc3)cc(C(F)(F)F)n2n1	2.2	4.0	0.2	-38.5	-29.1	0.4	.
CC1(C)C(=O)NCCN1C(=O)CCCC(=O)O	0.4	.	-0.2	-0.3	3.9	12.2*	2.3
O=C(Nc1ccc(F)cc1)C(Cc1ccccc1)n1cccc1 (stereo not given)	.	.	.	1.9	3.9	12.3*	-0.3
Clc1ccc(-c2c[n+](Cc3ccc(Cl)cc3Cl)c3n2CCCCC3)cc1	.	.	.	-12.1	-15.9	1.4	.
COc1ccc(S(=O)(=O)N2CCN(CC(=O)Nc3ccc(F)c(F)c3)CC2)cc1	-0.5	-0.4	-0.1	10.2	13.5	12.1*	0.6
O=C(N/N=C/c1cc(Br)c(O)c(Br)c1)c1cccc(C(F)(F)F)c1	-4.5	2.6	-0.3	-4.3	-17.4	12.2*	1.6
CCN(C(=O)COC(=O)c1cc(-c2cccs2)nc2ccccc12)C1CCS(=O)(=O)C1 (stereo not given)	2.4	.	-0.1	-1.8	17.2	6.3	.
CCCn1c(=S)[nH]c2cc(C(=O)N3CCc4ccccc43)ccc2c1=O	6.0	2.8	-0.1	-13.5	-11.0	-0.5	.
Cc1ccsc1/C=N\NC(=O)c1cc(C(C)(C)C)[nH]n1	4.6	.	0.0	9.1	-6.0	44.4*	2.8
O=C(N=Nc1c(O)[nH]c2ccc(Br)cc12)c1ccccc1-n1cccc1	3.7	4.5	0.0	-0.8	-20.0	11.8*	21.1*
Cc1c(C(c2cccs2)c2c(C)n(C)n(-c3ccccc3)c2=O)c(=O)n(-c2ccccc2)n1C	.	.	.	6.6	4.3	-2.5	.
O=C(CC(=O)c1ccccc1O)c1cccc(F)c1	-0.8	0.5	1.8	-14.8	-21.3	10.9*	4.5
CC(C)Nc1nnc(SCC(=O)NCc2ccc3c(c2)OCO3)s1	5.8	.	-0.2	-1.5	-3.4	-1.9	.
CC(Sc1nnc2ccccn12)C(=O)NCc1ccc2c(c1)OCO2 (stereo not given)	-3.7	.	-0.1	-1.1	2.4	-4.5	.
CC(=O)N1CCN(c2ccc(NCc3ccc(F)cc3)cc2)CC1	-4.3	1.6	-0.3	-14.9	-4.5	1.2	.
Nc1nc(-c2ccc(Cl)cc2)cc(C(F)(F)F)n1	-0.5	-0.3	0.4	-3.2	-7.8	0.3	.
Cc1cc(C)n(-c2ccc(C(=O)Nc3cc(C(F)(F)F)ccc3N3CCOCC3)cc2)n1	-0.9	1.5	-0.3	4.4	-14.2	13.3*	0.1
COc1ccc(N2CCN(C(=O)CCN3C(=S)NC(C)(C)CC3C)CC2)cc1 (stereo not given)	2.9	.	0.2	-1.2	7.3	11.0*	3.4
O=C(c1nc2ccc(Cl)cn2c1CNCC[C@@H]1C[C@@H]2C=C[C@H]1C2)N1CCCCCCC1	17.9	.	0.1	-1.5	3.1	-4.3	.

Screening results as filed in PubChem.
